From ChEMBL document CHEMBL2146464, “Structure-activity relationship study of nitrosopyrimidines acting as antifungal agents” (Bioorg Med Chem, 2012)
≈ marks a conversion by molar mass, not a printed value. Calls of active or inactive are those of the source. The calls are words filed in the database; no cut-off is given here.

Tests used:
Candida tropicalis [1] = experiment: Antifungal activity against Candida tropicalis assessed as growth inhibition at 15.6 ug/mL by microplate reader analysis; type: functional; settings: read-out: GI
Candida tropicalis [2] = experiment: Antifungal activity against Candida tropicalis assessed as growth inhibition at 31.25 ug/mL by microplate reader analysis; type: functional; settings: read-out: GI
Candida tropicalis [3] = experiment: Antifungal activity against Candida tropicalis after 48 hrs by NCCLS broth microdilution method; type: functional; settings: read-out: MIC100
In short: (§1)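 Yeast MIC by NCCLS M27-A3 broth microdilution in RPMI-1640 buffered to pH 7.0 with MOPS. Twofold dilutions of 250–0.98 µg/mL, final DMSO ≤1%. Inoculum 1–5 × 10³ CFU/mL. Incubated at 30 °C in a moist dark chamber. Read visually at 48 h. MIC100 is the lowest concentration with no visible growth versus drug-free control.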

Cryptococcus neoformans [4] = experiment: Antifungal activity against Cryptococcus neoformans ATCC 32264 assessed as growth inhibition at 125 ug/mL after 48 hrs by microplate reader analysis; type: functional; settings: ATCC 32264, 48 h, read-out: GI
In short: (§2)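 Microplate growth-inhibition assay in RPMI-1640, compound at final 250–0.98 µg/mL (DMSO ≤1%). Inoculum 1–5 × 10³ CFU/mL. Sterility and DMSO growth controls included. Percent inhibition is computed from blank-corrected OD relative to the growth control, tested in duplicate.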

Candida albicans [5] = experiment: Antifungal activity against Candida albicans ATCC 10231 assessed as growth inhibition at 125 ug/mL after 24 hrs by microplate reader analysis; type: functional; settings: ATCC 10231, 24 h, read-out: GI
In short: (§3)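 96-well RPMI-1640 wells with compound at final 250–0.98 µg/mL (DMSO ≤1%). Inoculum 100 µL, 1–5 × 10³ CFU/mL, 200 µL final. Each well includes growth (DMSO, no compound) and sterility controls. % inhibition = 100 − (CTW−SCW)/(GCW−SCW) × 100, run in duplicate.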

Nannizzia gypsea = experiment: Antifungal activity against Microsporum gypseum CCC 115 at 0.98 to 250 ug/mL by NCCLS broth microdilution method; type: functional, organism-based
In short: (§4)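 MIC by broth microdilution per NCCLS M27-A3/M38-A2 in RPMI-1640 buffered to pH 7.0 with MOPS. Twofold dilutions from 250–0.98 µg/mL, final DMSO ≤1%. Inoculum 1–5 × 10³ CFU/mL. Incubated in a moist dark chamber, 30 °C for Aspergillus and 28–30 °C for dermatophytes. Read visually when control growth allowed. Endpoint is the lowest concentration giving total inhibition of visible growth (MIC100).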

[6] = Acute toxicity in bony fish assessed as mortality at 38.4 ug/mL after 96 hrs; settings: actinopterygii; read-out: Activity
In short: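 Guppy (Poecilia reticulata) acute static exposure: 10 fish per concentration in 2 L wide-mouthed jars holding the test solution. Compounds were added from […] to give the final concentrations. Dead fish were counted and removed every 24 h, with general condition noted; percentage mortality was scored at 96 h. Two experiments, each in triplicate.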

Candida tropicalis [7] = experiment: Antifungal activity against Candida tropicalis assessed as growth inhibition at 125 ug/mL by microplate reader analysis; type: functional; settings: read-out: GI
Cryptococcus neoformans [8] = experiment: Fungicidal activity against Cryptococcus neoformans ATCC 32264 after 48 hrs by agar plate dilution method; type: functional; settings: ATCC 32264, 48 h
In short: (§5)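 MFC: after the microdilution MIC, material from each clear well was plated onto RPMI-1640 agar buffered with MOPS. Plates incubated at 30 °C and read after 48 h. MFC is the lowest concentration giving total inhibition of visible growth.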

Cryptococcus neoformans [9] = experiment: Antifungal activity against Cryptococcus neoformans ATCC 32264 after 48 hrs by microplate reader analysis; type: functional; settings: ATCC 32264, 48 h; in short: as §2
Candida tropicalis [10] = experiment: Antifungal activity against Candida tropicalis by microplate reader analysis; type: functional
Candida tropicalis [11] = experiment: Antifungal activity against Candida tropicalis assessed as growth inhibition at 7.8 ug/mL by microplate reader analysis; type: functional; settings: read-out: GI
Trichophyton rubrum = experiment: Antifungal activity against Trichophyton rubrum CCC 110 at 0.98 to 250 ug/mL by NCCLS broth microdilution method; type: functional, organism-based; in short: as §4
Candida albicans [12] = experiment: Antifungal activity against Candida albicans ATCC 10231 after 48 hrs by NCCLS broth microdilution method; type: functional; settings: ATCC 10231, 48 h, read-out: MIC100; in short: as §1
Aspergillus fumigatus = experiment: Antifungal activity against Aspergillus fumigatus ATCC 26934 at 0.98 to 250 ug/mL by NCCLS broth microdilution method; type: functional, organism-based; in short: as §4
Candida albicans [13] = experiment: Antifungal activity against Candida albicans ATCC 10231 assessed as growth inhibition at 250 ug/mL after 24 hrs by microplate reader analysis; type: functional; settings: ATCC 10231, 24 h, read-out: GI; in short: as §3
[14] = tested on: Trichophyton mentagrophytes; experiment: Antifungal activity against Trichophyton mentagrophytes ATCC 9972 at 0.98 to 250 ug/mL by NCCLS broth microdilution method; type: functional, organism-based; in short: as §4
Cryptococcus neoformans [15] = experiment: Antifungal activity against Cryptococcus neoformans ATCC 32264 assessed as growth inhibition at 31.25 ug/mL after 48 hrs by microplate reader analysis; type: functional; settings: ATCC 32264, 48 h, read-out: GI; in short: as §2
Aspergillus niger = experiment: Antifungal activity against Aspergillus niger ATCC 9029 at 0.98 to 250 ug/mL by NCCLS broth microdilution method; type: functional, organism-based; in short: as §4
Cryptococcus neoformans [16] = experiment: Antifungal activity against Cryptococcus neoformans ATCC 32264 after 48 hrs by NCCLS broth microdilution method; type: functional; settings: ATCC 32264, 48 h, read-out: MIC100; in short: as §1
Cryptococcus neoformans [17] = experiment: Antifungal activity against Cryptococcus neoformans ATCC 32264 assessed as growth inhibition at 250 ug/mL after 48 hrs by microplate reader analysis; type: functional; settings: ATCC 32264, 48 h, read-out: GI; in short: as §2
Candida tropicalis [18] = experiment: Fungicidal activity against Candida tropicalis at 0.98 to 250 ug/mL after 48 hrs by agar plate dilution method; type: functional, organism-based; in short: as §5
Candida albicans [19] = experiment: Antifungal activity against Candida albicans ATCC 10231 assessed as growth inhibition at 62.5 ug/mL after 24 hrs by microplate reader analysis; type: functional; settings: ATCC 10231, 24 h, read-out: GI; in short: as §3
Candida albicans [20] = experiment: Antifungal activity against Candida albicans ATCC 10231 assessed as growth inhibition at 7.8 ug/mL after 24 hrs by microplate reader analysis; type: functional; settings: ATCC 10231, 24 h, read-out: GI; in short: as §3
Cryptococcus neoformans [21] = experiment: Antifungal activity against Cryptococcus neoformans ATCC 32264 assessed as growth inhibition at 62.5 ug/mL after 48 hrs by microplate reader analysis; type: functional; settings: ATCC 32264, 48 h, read-out: GI; in short: as §2
Candida albicans [22] = experiment: Antifungal activity against Candida albicans ATCC 10231 assessed as growth inhibition at 31.25 ug/mL after 24 hrs by microplate reader analysis; type: functional; settings: ATCC 10231, 24 h, read-out: GI; in short: as §3
Candida tropicalis [23] = experiment: Antifungal activity against Candida tropicalis assessed as growth inhibition at 250 ug/mL by microplate reader analysis; type: functional; settings: read-out: GI
Candida albicans [24] = experiment: Antifungal activity against Candida albicans ATCC 10231 after 24 hrs by microplate reader analysis; type: functional; settings: ATCC 10231, 24 h; in short: as §3
Aspergillus flavus = experiment: Antifungal activity against Aspergillus flavus ATCC 9170 at 0.98 to 250 ug/mL by NCCLS broth microdilution method; type: functional, organism-based; in short: as §4
Candida albicans [25] = experiment: Antifungal activity against Candida albicans ATCC 10231 assessed as growth inhibition at 15.6 ug/mL after 24 hrs by microplate reader analysis; type: functional; settings: ATCC 10231, 24 h, read-out: GI; in short: as §3
Candida albicans [26] = experiment: Fungicidal activity against Candida albicans ATCC 10231 at 0.98 to 250 ug/mL after 48 hrs by agar plate dilution method; type: functional, organism-based; in short: as §5
Candida tropicalis [27] = experiment: Antifungal activity against Candida tropicalis assessed as growth inhibition at 62.5 ug/mL by microplate reader analysis; type: functional; settings: read-out: GI
Cryptococcus neoformans [28] = experiment: Antifungal activity against Cryptococcus neoformans ATCC 32264 assessed as growth inhibition at 3.9 ug/mL after 48 hrs by microplate reader analysis; type: functional; settings: ATCC 32264, 48 h, read-out: GI; in short: as §2
Cryptococcus neoformans [29] = experiment: Antifungal activity against Cryptococcus neoformans ATCC 32264 assessed as growth inhibition at 15.6 ug/mL after 48 hrs by microplate reader analysis; type: functional; settings: ATCC 32264, 48 h, read-out: GI; in short: as §2
Candida tropicalis [30] = experiment: Antifungal activity against Candida tropicalis assessed as growth inhibition at 3.9 ug/mL by microplate reader analysis; type: functional; settings: read-out: GI
Candida albicans [31] = experiment: Antifungal activity against Candida albicans ATCC 10231 assessed as growth inhibition at 3.9 ug/mL after 24 hrs by microplate reader analysis; type: functional; settings: ATCC 10231, 24 h, read-out: GI; in short: as §3
Cryptococcus neoformans [32] = experiment: Antifungal activity against Cryptococcus neoformans ATCC 32264 assessed as growth inhibition at 7.8 ug/mL after 48 hrs by microplate reader analysis; type: functional; settings: ATCC 32264, 48 h, read-out: GI; in short: as §2

## COc1nc(N)nc(Nc2cccc(Cl)c2)c1N=O
Candida tropicalis [1]
  inhibition of growth at 15.6 µg/mL: 75.2%
Candida tropicalis [2]
  inhibition of growth at 31.25 µg/mL: 85.2%
Candida tropicalis [3]
  MIC: 125 µg/mL (≈ 447 µM)
Cryptococcus neoformans [4]
  inhibition of growth at 125 µg/mL: 100%
Candida albicans [5]
  inhibition of growth at 125 µg/mL: 100%
Nannizzia gypsea
  Activity: inactive
[6]
  mortality at 96 h, 38.4 ug/mL: 0%
Candida tropicalis [7]
  inhibition of growth at 125 µg/mL: 100%
Cryptococcus neoformans [8]
  MFC: 250 µg/mL (≈ 894 µM)
Cryptococcus neoformans [9]
  MIC50: 3.9 µg/mL (≈ 13.9 µM)
Candida tropicalis [10]
  MIC50: 3.9 µg/mL (≈ 13.9 µM)
Candida tropicalis [11]
  inhibition of growth at 7.8 µg/mL: 64.5%
Trichophyton rubrum
  Activity: inactive
Candida albicans [12]
  MIC: 125 µg/mL (≈ 447 µM)
Aspergillus fumigatus
  Activity: inactive
Candida albicans [13]
  inhibition of growth at 250 µg/mL: 100%
[14]
  Activity: inactive
Cryptococcus neoformans [15]
  inhibition of growth at 31.25 µg/mL: 81.3%
Aspergillus niger
  Activity: inactive
Cryptococcus neoformans [16]
  MIC: 125 µg/mL (≈ 447 µM)
Cryptococcus neoformans [17]
  inhibition of growth at 250 µg/mL: 100%
Candida tropicalis [18]
  Activity: inactive
Candida albicans [19]
  inhibition of growth at 62.5 µg/mL: 92.7%
Candida albicans [20]
  inhibition of growth at 7.8 µg/mL: 80.3%
Cryptococcus neoformans [21]
  inhibition of growth at 62.5 µg/mL: 83.7%
Candida albicans [22]
  inhibition of growth at 31.25 µg/mL: 91.8%
Candida tropicalis [23]
  inhibition of growth at 250 µg/mL: 100%
Candida albicans [24]
  MIC50: 3.9 µg/mL (≈ 13.9 µM)
Aspergillus flavus
  Activity: inactive
Candida albicans [25]
  inhibition of growth at 15.6 µg/mL: 86.3%
Candida albicans [26]
  Activity: inactive
Candida tropicalis [27]
  inhibition of growth at 62.5 µg/mL: 87.9%
Cryptococcus neoformans [28]
  inhibition of growth at 3.9 µg/mL: 53.2%
Cryptococcus neoformans [29]
  inhibition of growth at 15.6 µg/mL: 80.6%
Candida tropicalis [30]
  inhibition of growth at 3.9 µg/mL: 48.8%
Candida albicans [31]
  inhibition of growth at 3.9 µg/mL: 53.3%
Cryptococcus neoformans [32]
  inhibition of growth at 7.8 µg/mL: 74.9%
